From article PMC9033422 (RSC Advances, 2021) come the findings set out here.

Assay [1] relates to human liver cancer cell lines SMMC-7721. Put plainly: MTT cytotoxicity, SMMC-7721 cells, 24 h. Type of assay: cell-based. To be noted: SMMC-7721, 24 h, read-out: IC50 (μM)/24 h SMMC-7721. The essentials:
(§1)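 Cells (1 × 10^4 per well, triplicate) were pre-cultured 24 h at 37 °C, then exposed 24 h at 37 °C to test compound at 10, 25, 50, 100 and 200 μg mL−1, with drug-free and DMSO solvent controls. MTT (2 mg mL−1 stock in PBS) was added for 4 h and formazan dissolved in DMSO. A568 was read; inhibition % = (A control − A dosed)/A control × 100.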

For assay [2], the system named is human benign liver cell lines LO2. Put plainly: MTT cytotoxicity, LO2 cells, 24 h. Format: cell-based. To be noted: L02, 24 h, read-out: IC50 (μM)/24 h LO2. The essentials:
as §1

The test system of assay [3] is human benign breast cell lines MCF-10A. Put plainly: MTT cytotoxicity of 12a, MCF-10A cells, 48 h. Type of assay: cell-based. To be noted: read-out: IC50 (μM)/48 h MCF-10A. The method, boiled down:
(§2)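 Seeding was 1 × 10^4 cells per well in triplicate, with 24 h pre-culture at 37 °C. No iron supplement was used. Test compound at 0.01, 0.1, 1, 10 and 25 μg mL−1 was given for 48 h at 37 °C, with drug-free and DMSO solvent controls. MTT (2 mg mL−1 stock in PBS) was added for 4 h, centrifuged, formazan dissolved in DMSO, and absorbance read at 568 nm.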

In assay [4] the test system is MHCC97H cell lines. Kind of assay: Annexin V-FITC/PI flow cytometry apoptosis assay. To be noted: 48 h. Type of assay: cell-based, human. The method, boiled down:
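MHCC97H cells were seeded in triplicate and pre-cultured 24 h at 37 °C. Medium was replaced with test compound at 0.01, 1 or 25 μg mL−1, alongside drug-free and DMSO solvent controls, for 48 h at 37 °C. Cells were detached with 0.25% trypsin without EDTA, stained with Annexin V-FITC/PI for 5–15 min at room temperature in the dark, and analysed by flow cytometry. Quadrants: live, early apoptotic, late apoptotic, necrotic.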
(In general: Flow cytometry measures light scatter and fluorescence of single cells or particles in a stream.)

In assay [5] the test system is human benign colon cell lines CCD18CO. Put plainly: MTT cytotoxicity of 12a, CCD18CO cells, 48 h. Type of assay: cell-based. The following applies: CCD-18Co, read-out: IC50 (μM)/48 h CCD18CO. The essentials:
as §2

Assay [6] concerns human benign prostate cell lines RWPE-1. Kind of assay: MTT cytotoxicity of 12a, RWPE-1 cells, 48 h. Type of assay: cell-based. The following applies: RWPE-1, 48 h, read-out: IC50 (μM)/48 h RWPE-1. The essentials: as §2
Assay [7] deals with human liver cancer cell lines SMMC-7721. Kind of assay: MTT cytotoxicity of 12a in Fe2+ environment, SMMC-7721 cells, 48 h. The following applies: SMMC-7721, 48 h, read-out: IC50 (μM)/48 h SMMC-7721 with Fe2+. Format: cell-based. The method, boiled down: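 Cells at 1 × 10^4 per well, in triplicate, grew 12 h at 37 °C, then 12 h more in medium containing 100 μmol L−1 FeSO4. Medium was replaced with test compound (0.01, 0.1, 1, 10, 25 μg mL−1), with drug-free and DMSO solvent controls, for 48 h at 37 °C. MTT (2 mg mL−1 stock in PBS) was added for 4 h, formazan dissolved in DMSO, and A568 read.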

In the case of `CC(C)[C@@H]1CC[C@@H](C)C[C@@H]1O[C@H]1OC(=O)C(Cl)=C1N1CCN(CCCCCC[C@H]2CN([C@@H]3OC4O[C@@]5(C)CC[C@H]6[C@H](C)CC[C@@H]([C@H]3C)[C@@]46OO5)CCS2(=O)=O)CC1` (stereo partly drawn) [Hybrid 12b, (5S)-3-Chloro-4-(4-(6-((2S)-1,1-dioxido-4-((3R,5aS,6R,8aS,9R,10R,12aR)-3,6,9-trimethyldecahydro-3H-3,12-epoxy[1,2]dioxepino[4,3-i]isochromen-10-yl)thiomorpholin-2-yl)hexyl)piperazin-1-yl)-5-(((1S,2S,5R)-2-isopropyl-5-methylcyclohexyl)oxy)furan-2(5H)-one], the IC50 in assay [1] came out at 320 ± 30 µM; in assay [2] it was 360 ± 30 µM.

On to `CC[C@]1(O)C[C@H]2CN(CCc3c([nH]c4ccccc34)[C@@](C(=O)OC)(c3cc4c(cc3OC)N(C=O)[C@H]3[C@@](O)(C(=O)OC)[C@H](OC(C)=O)[C@]5(CC)C=CCN6CC[C@]43[C@@H]65)C2)C1` [VCR, vincristine, reference compound], for which the IC50 in assay [1] turned out to be 270 ± 30 µM; in assay [2], 300 ± 20 µM.

As to `COC1OC(=O)C(Cl)=C1N1CCN(CCCCCC[C@H]2CN([C@@H]3OC4O[C@@]5(C)CC[C@H]6[C@H](C)CC[C@@H]([C@H]3C)[C@@]46OO5)CCS2(=O)=O)CC1` (stereo partly drawn) [Hybrid 12a, 3-Chloro-4-(4-(6-((2S)-1,1-dioxido-4-((3R,5aS,6R,8aS,9R,10R,12aR)-3,6,9-trimethyldecahydro-3H-3,12-epoxy[1,2]dioxepino[4,3-i]isochromen-10-yl)thiomorpholin-2-yl)hexyl)piperazin-1-yl)-5-methoxyfuran-2(5H)-one], the IC50 was 30 ± 40 µM in assay [1]; 40 ± 40 µM in assay [3]; 60 ± 40 µM in assay [5]; 700 ± 20 µM in assay [2]; 100 ± 30 µM in assay [6]; 20 ± 30 µM in assay [7]. The percentage of apoptosis in assay [4] (0.01 μg mL^−1 (lowest concentration)) worked out at 7.67%; in assay [4] (25 μg mL^−1 (highest concentration)), 59.76%.

In the case of `COC1OC(=O)C(Br)=C1N1CCN(CCCCCC[C@H]2CN([C@@H]3OC4O[C@@]5(C)CC[C@H]6[C@H](C)CC[C@@H]([C@H]3C)[C@@]46OO5)CCS2(=O)=O)CC1` (stereo partly drawn) [Hybrid 12d, 3-Bromo-4-(4-(6-((2S)-1,1-dioxido-4-((3R,5aS,6R,8aS,9R,10R,12aR)-3,6,9-trimethyldecahydro-3H-3,12-epoxy[1,2]dioxepino[4,3-i]isochromen-10-yl)thiomorpholin-2-yl)hexyl)piperazin-1-yl)-5-methoxyfuran-2(5H)-one], the IC50 in assay [1] is 340 ± 20 µM; in assay [2] it was 370 ± 40 µM.

For `CC(C)[C@@H]1CC[C@@H](C)C[C@@H]1O[C@H]1OC(=O)C(Br)=C1N1CCN(CCCCCC[C@H]2CN([C@@H]3OC4O[C@@]5(C)CC[C@H]6[C@H](C)CC[C@@H]([C@H]3C)[C@@]46OO5)CCS2(=O)=O)CC1` (stereo partly drawn) [Hybrid 12e, (5S)-3-Bromo-4-(4-(6-((2S)-1,1-dioxido-4-((3R,5aS,6R,8aS,9R,10R,12aR)-3,6,9-trimethyldecahydro-3H-3,12-epoxy[1,2]dioxepino[4,3-i]isochromen-10-yl)thiomorpholin-2-yl)hexyl)piperazin-1-yl)-5-(((1S,2S,5R)-2-isopropyl-5-methylcyclohexyl)oxy)furan-2(5H)-one], the IC50 in assay [1] was 210 ± 20 µM; in assay [2], 330 ± 30 µM.

Take `C[C@H]1[C@H](N2CCS(=O)(=O)[C@@H](CCCCCCN3CCN(C4=C(Cl)C(=O)OC4O[C@H]4CC5CCC4(C)C5(C)C)CC3)C2)O[C@@H]2O[C@@]3(C)CC[C@H]4[C@H](C)CC[C@@H]1[C@@]24OO3` (stereo partly drawn) [Hybrid 12c, 3-Chloro-4-(4-(6-((S)-1,1-dioxido-4-((3R,5aS,6R,8aS,9R,10R,12R,12aR)-3,6,9-trimethyldecahydro-3H-3,12-epoxy[1,2]dioxepino[4,3-i]isochromen-10-yl)thiomorpholin-2-yl)hexyl)piperazin-1-yl)-5-(((2S)-1,7,7-trimethylbicyclo[2.2.1]heptan-2-yl)oxy)furan-2(5H)-one]: the IC50 is 70 ± 40 µM in assay [1] and 70 ± 30 µM in assay [2].

For `C[C@H]1[C@@H](O)O[C@@H]2O[C@@]3(C)CC[C@H]4[C@H](C)CC[C@@H]1[C@@]24OO3` [DHA, Dihydroartemisinin, reference compound], the IC50 is greater than 700 µM in assay [1] and 220 ± 40 µM in assay [2].

Regarding `C[C@H]1[C@H](N2CCS(=O)(=O)[C@@H](CCCCCCN3CCN(C4=C(Br)C(=O)O[C@@H]4O[C@H]4CC5CCC4(C)C5(C)C)CC3)C2)O[C@@H]2O[C@@]3(C)CC[C@H]4[C@H](C)CC[C@@H]1[C@@]24OO3` [Hybrid 12f, (5S)-3-Bromo-4-(4-(6-((S)-1,1-dioxido-4-((3R,5aS,6R,8aS,9R,10R,12R,12aR)-3,6,9-trimethyldecahydro-3H-3,12-epoxy[1,2]dioxepino[4,3-i]isochromen-10-yl)thiomorpholin-2-yl)hexyl)piperazin-1-yl)-5-(((2S)-1,7,7-trimethylbicyclo[2.2.1]heptan-2-yl)oxy)furan-2(5H)-one], the IC50 turned out to be 220 ± 30 µM in assay [1] and 300 ± 30 µM in assay [2].
